Converted amounts (≈) assume the structure as drawn.
Assays:
Erythrocyte = experiment: Hemolytic activity in human RBC after 1 hr; assay type: ADME, cell-based
Outline: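 Hemolysis of human red blood cells is reported as HC10, the concentration giving 10% hemolysis, in µg/mL.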

[1] = Cytotoxicity against human HepG2 cells after 72 hrs by MTT assay; assay type: cell-based; settings: read-out: TD50
[2] = Hemolytic activity in human RBC at 100 ug/ml after 1 hr relative to control; assay type: ADME, cell-based, Erythrocyte; settings: red blood cells (erythrocytes), read-out: Activity
[3] = Cytotoxicity against mouse NIH/3T3 cells after 72 hrs by MTT assay; assay type: cell-based, NIH3T3; settings: read-out: TD50
[4] = Selectivity index, ratio of TD50 for human HepG2 cells to MIC>90 for Cryptococcus neoformans H99S serotype A; assay type: toxicity; settings: read-out: Selectivity Index
[5] = Selectivity index, ratio of HC10 for human RBC to MIC>90 for Cryptococcus neoformans H99S serotype A; assay type: toxicity; settings: red blood cells, read-out: Selectivity Index
[6] = Selectivity index, ratio of TD50 for mouse NIH/3T3 cells to MIC>90 for Cryptococcus neoformans H99S serotype A; assay type: toxicity; settings: read-out: Selectivity Index
Cryptococcus neoformans = experiment: Antifungal activity against Cryptococcus neoformans H99S serotype A after 72 hrs by presto blue dye based CLSI method; assay type: functional, Cryptococcus neoformans var. grubii H99S

Compound	HC10 (Erythrocyte) [µg/mL]	CC50 at 72 h [1] [µg/mL]	hemolysis at 1 h, 100 ug/ml [2] [%]	CC50 at 72 h [3] [µg/mL]	selectivity ratio [4]	selectivity ratio [5]	selectivity ratio [6]	MIC90 (Cryptococcus neoformans) [µg/mL]
CCCCCCCCCCCCCNCC(=O)N(CCCCN)CC(=O)N(CC(N)=O)Cc1ccco1	56.6	56.2 (≈ 108 µM)	30.4	48.6 (≈ 93.1 µM)	9	9	8	6.3 (≈ 12.1 µM)
CCCCCCCCCCCCCNCC(=O)N(CCN)CC(=O)N(CC(N)=O)Cc1cccs1	–	40.5 (≈ 79.4 µM)	–	–	6	–	–	6.25 (≈ 12.3 µM)
CCCCCCCCCCCCCNCC(=O)N(CCCCN)CC(=O)N(CC(N)=O)Cc1ncc[nH]1	–	147 (≈ 282 µM)	–	–	6	–	–	25 (≈ 47.9 µM)
CC(C)=CCC/C(C)=C/CC/C(C)=C/CNCC(=O)N(CCCCN)CC(=O)N(CCCn1ccnc1)CC(N)=O	–	–	–	–	–	–	–	100 (≈ 175 µM)
CCCCCCCCCCCCCCCCNCC(=O)N(CCCCN)CC(=O)N(CC(N)=O)Cc1ccco1	–	40.4 (≈ 71.7 µM)	–	–	13	–	–	3.13 (≈ 5.55 µM)
CCCCCCCCCCCCCNCC(=O)N(CCCCN)CC(=O)N(CC(N)=O)Cc1ccccc1	–	52.2 (≈ 98.2 µM)	–	–	17	–	–	3.13 (≈ 5.89 µM)
CCCCCCCCCCCCCNCC(=O)N(CCCNC(=N)N)CC(=O)N(CC(N)=O)Cc1cccs1	–	40.8 (≈ 72.1 µM)	–	–	3	–	–	12.5 (≈ 22.1 µM)
CCCCCCCCCCCCCNCC(=O)N(CCCCN)CC(=O)N(CC(N)=O)CC1CCCO1 (centres undefined)	–	170 (≈ 324 µM)	–	–	14	–	–	12.5 (≈ 23.8 µM)
CCCCCCCCNCC(=O)N(CCCCN)CC(=O)N(CC(N)=O)Cc1ccco1	–	–	–	–	–	–	–	> 800
CCCCCCCCCCCCCNCC(=O)N(CCCCN)CC(=O)N(CCc1c[nH]c2ccccc12)CC(N)=O	–	42.7 (≈ 73 µM)	–	–	14	–	–	3.13 (≈ 5.35 µM)
CNCC(=O)N(CCCCN)CC(=O)N(CC(N)=O)Cc1ccco1	–	> 800	–	–	–	–	–	> 400
CCCCCCCCCCCCCNCC(=O)N(CCCC[N+](C)(C)C)CC(=O)N(CC(N)=O)Cc1cccs1	42.6	91.2	46	115	–	–	–	3.13
CC(C)=CCC/C(C)=C/CNCC(=O)N(CCCCN)CC(=O)N(CC(N)=O)Cc1ccco1	–	–	–	–	–	–	–	400 (≈ 841 µM)
CC(C)=CCC/C(C)=C/CC/C(C)=C/CNCC(=O)N(CCCCN)CC(=O)N(CCc1c[nH]c2ccccc12)CC(N)=O	–	–	–	–	–	–	–	100 (≈ 165 µM)
CCCCCCCCCCCCCNCC(=O)N(CCCCN)CC(=O)N(C)CC(N)=O	–	54.3 (≈ 119 µM)	–	–	1	–	–	50 (≈ 110 µM)
CCCCCCCCCCCCCNCC(=O)N(CCCCCCN)CC(=O)N(CC(N)=O)Cc1cccs1	–	56.2 (≈ 99.3 µM)	–	–	18	–	–	3.13 (≈ 5.53 µM)
CCCCCCCCCCCCCNCC(=O)N(CCCN)CC(=O)N(CC(N)=O)Cc1cccs1	–	47.3 (≈ 90.3 µM)	–	–	15	–	–	3.13 (≈ 5.98 µM)
CCCCCCCCCCCCCNCC(=O)N(CCCCN)CC(=O)N(CC(N)=O)Cc1cccs1	37.2	79.3 (≈ 147 µM)	48.6	65.9 (≈ 123 µM)	25	12	21	3.13 (≈ 5.82 µM)
CC(C)=CCC/C(C)=C/CC/C(C)=C/CNCC(=O)N(CCCCN)CC(=O)N(CC(N)=O)Cc1cccs1	–	–	–	–	–	–	–	400 (≈ 715 µM)
CCCCCCCCCCNCC(=O)N(CCCCN)CC(=O)N(CC(N)=O)Cc1ccco1	–	–	–	–	–	–	–	400 (≈ 834 µM)
CCCCCCCCCCCCCNCC(=O)N(CCCCN)CC(=O)N(CC(N)=O)Cc1ccncc1	–	104 (≈ 195 µM)	–	–	4	–	–	25 (≈ 46.9 µM)
CC(C)=CCC/C(C)=C/CC/C(C)=C/CNCC(=O)N(CCCCN)CC(=O)N(CC(N)=O)Cc1ccco1	–	800 (≈ 1470 µM)	–	–	8	–	–	100 (≈ 184 µM)
CCCCCCCCCCCCCNCC(=O)N(CCCCN)CC(=O)N(CCCn1ccnc1)CC(N)=O	–	228 (≈ 415 µM)	–	–	5	–	–	50 (≈ 90.9 µM)
CCCCCCCCCCCCCNCC(=O)N(C)CC(=O)N(CC(N)=O)Cc1ccco1	–	21.1 (≈ 45.4 µM)	–	–	2	–	–	12.5 (≈ 26.9 µM)
CCCCCCCCCCCCCNCC(=O)N(CCCCO)CC(=O)N(CC(N)=O)Cc1cccs1	–	31 (≈ 57.5 µM)	–	–	3	–	–	12.5 (≈ 23.2 µM)

— ChEMBL document CHEMBL4265984, “Improved potency and reduced toxicity of the antifungal peptoid AEC5 through submonomer modification” (Bioorg Med Chem Lett, 2018)
